Values after ≈ are worked out from the molar mass of the structure shown.
Assays:
Phocaeicola vulgatus [1] = assay: Antimicrobial activity against Bacteroides vulgatus assessed as percent susceptible isolates after 48 hrs by agar dilution method; type: functional
Bacteroides caccae [2] = assay: Antimicrobial activity against Bacteroides caccae assessed as percent susceptible isolates after 48 hrs by agar dilution method; type: functional
Prevotella buccae [3] = assay: Antimicrobial activity against Prevotella buccae after 48 hrs by agar dilution method; type: functional; conditions: Segatella buccae
Outline: (§1)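 CLSI agar dilution (M11-A7); inoculum 10^5 CFU applied by replicator; plates incubated anaerobically 48 h at 37°C. For piperacillin-tazobactam, tazobactam held constant at 4 μg/ml.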

Clostridium perfringens = assay: Antimicrobial activity against Clostridium perfringens after 48 hrs by agar dilution method; type: functional
Anaerococcus prevotii = assay: Antimicrobial activity against Anaerococcus prevotii after 48 hrs by agar dilution method; type: functional
Outline: (§2)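 MICs on clinical anaerobe isolates by the CLSI agar dilution method. Inoculum of 10^5 CFU applied with a Steers replicator. Plates incubated 48 h at 37°C in an anaerobic chamber.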

Bifidobacterium sp. [4] = assay: Antimicrobial activity against Bifidobacterium sp. after 48 hrs by agar dilution method; type: functional; outline: as §2
Bacteroides fragilis = assay: Antimicrobial activity against Bacteroides fragilis assessed as percent susceptible isolates after 48 hrs by agar dilution method; type: functional
[5] = tested on: Parabacteroides distasonis; assay: Antimicrobial activity against Bacteroides distasonis assessed as percent resistant isolates after 48 hrs by agar dilution method; type: functional
Outline: (§3)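 CLSI agar dilution on recent Korean clinical anaerobe isolates. Inoculum 10^5 CFU per spot by replicator. Plates incubated in an anaerobic chamber at 37°C for 48 h. For piperacillin plus tazobactam, tazobactam was held constant at 4 μg/ml. Resistance and susceptibility rates derived from MICs.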

Eggerthella lenta [6] = assay: Antimicrobial activity against Eubacterium lentum assessed as percent resistant isolates after 48 hrs by agar dilution method; type: functional; outline: as §3
Finegoldia magna [7] = assay: Antimicrobial activity against Finegoldia magna assessed as percent resistant isolates after 48 hrs by agar dilution method; type: functional; outline: as §3
Schaalia odontolytica [8] = assay: Antimicrobial activity against Actinomyces odontolyticus assessed as percent susceptible isolates after 48 hrs by agar dilution method; type: functional
Eggerthella lenta [9] = assay: Antimicrobial activity against Eubacterium lentum assessed as percent susceptible isolates after 48 hrs by agar dilution method; type: functional; outline: as §1
Bifidobacterium sp. [10] = assay: Antimicrobial activity against Bifidobacterium sp. assessed as percent resistant isolates after 48 hrs by agar dilution method; type: functional; outline: as §3
Bacteroides ovatus [11] = assay: Antimicrobial activity against Bacteroides ovatus after 48 hrs by agar dilution method; type: functional; outline: as §2
Prevotella intermedia [12] = assay: Antimicrobial activity against Prevotella intermedia after 48 hrs by agar dilution method; type: functional; outline: as §1
Parvimonas micra = assay: Antimicrobial activity against Peptostreptococcus micros after 48 hrs by agar dilution method; type: functional; outline: as §1
Schaalia odontolytica [13] = assay: Antimicrobial activity against Actinomyces odontolyticus assessed as percent resistant isolates after 48 hrs by agar dilution method; type: functional; outline: as §3
Prevotella bivia [14] = assay: Antimicrobial activity against Prevotella bivia after 48 hrs by agar dilution method; type: functional; outline: as §1
[15] = tested on: Peptostreptococcus anaerobius; assay: Antimicrobial activity against Peptostreptococcus anaerobius after 48 hrs by agar dilution method; type: functional; outline: as §1
Clostridioides difficile [16] = assay: Antimicrobial activity against Clostridium difficile after 48 hrs by agar dilution method; type: functional
[17] = tested on: Bifidobacterium adolescentis; assay: Antimicrobial activity against Bifidobacterium adolescentis after 48 hrs by agar dilution method; type: functional; outline: as §2
[18] = tested on: Parabacteroides distasonis; assay: Antimicrobial activity against Bacteroides distasonis assessed as percent susceptible isolates after 48 hrs by agar dilution method; type: functional
Prevotella buccae [19] = assay: Antimicrobial activity against Prevotella buccae assessed as percent resistant isolates after 48 hrs by agar dilution method; type: functional, Segatella buccae; outline: as §3
[20] = tested on: Bacteroides thetaiotaomicron; assay: Antimicrobial activity against Bacteroides thetaiotaomicron assessed as percent susceptible isolates after 48 hrs by agar dilution method; type: functional
Bifidobacterium sp. [21] = assay: Antimicrobial activity against Bifidobacterium sp. assessed as percent susceptible isolates after 48 hrs by agar dilution method; type: functional; outline: as §1
[22] = tested on: Bacteroides thetaiotaomicron; assay: Antimicrobial activity against Bacteroides thetaiotaomicron after 48 hrs by agar dilution method; type: functional; outline: as §2
Schaalia meyeri [23] = assay: Antimicrobial activity against Actinomyces meyeri assessed as percent resistant isolates after 48 hrs by agar dilution method; type: functional; outline: as §3
Hoylesella oralis [24] = assay: Antimicrobial activity against Prevotella oralis assessed as percent susceptible isolates after 48 hrs by agar dilution method; type: functional
Outline: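 CLSI agar dilution MIC testing of clinical isolates. 10^5 CFU spotted by replicator, plates incubated 48 h at 37°C in an anaerobic chamber. Susceptibility rates derived from the MICs.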

Finegoldia magna [25] = assay: Antimicrobial activity against Finegoldia magna assessed as percent susceptible isolates after 48 hrs by agar dilution method; type: functional; outline: as §1
Fusobacterium necrogenes = assay: Antimicrobial activity against Fusobacterium necrogenes after 48 hrs by agar dilution method; type: functional; outline: as §1
Prevotella buccae [26] = assay: Antimicrobial activity against Prevotella buccae assessed as percent susceptible isolates after 48 hrs by agar dilution method; type: functional, Segatella buccae; outline: as §1
Prevotella intermedia [27] = assay: Antimicrobial activity against Prevotella intermedia assessed as percent resistant isolates after 48 hrs by agar dilution method; type: functional; outline: as §3
Bacteroides ovatus [28] = assay: Antimicrobial activity against Bacteroides ovatus assessed as percent resistant isolates after 48 hrs by agar dilution method; type: functional; outline: as §3
Bacteroides caccae [29] = assay: Antimicrobial activity against Bacteroides caccae assessed as percent resistant isolates after 48 hrs by agar dilution method; type: functional; outline: as §3
Actinomyces israelii = assay: Antimicrobial activity against Actinomyces israelii assessed as percent resistant isolates after 48 hrs by agar dilution method; type: functional; outline: as §3
[30] = tested on: Peptostreptococcus anaerobius; assay: Antimicrobial activity against Peptostreptococcus anaerobius assessed as percent susceptible isolates after 48 hrs by agar dilution method; type: functional; outline: as §3
Clostridioides difficile [31] = assay: Antimicrobial activity against Clostridium difficile assessed as percent susceptible isolates after 48 hrs by agar dilution method; type: functional
[32] = tested on: Bifidobacterium adolescentis; assay: Antimicrobial activity against Bifidobacterium adolescentis assessed as percent susceptible isolates after 48 hrs by agar dilution method; type: functional
Eubacterium sp. [33] = assay: Antimicrobial activity against Eubacterium sp. assessed as percent resistant isolates after 48 hrs by agar dilution method; type: functional; outline: as §3
Actinomyces naeslundii = assay: Antimicrobial activity against Actinomyces naeslundii after 48 hrs by agar dilution method; type: functional; outline: as §2
Fusobacterium nucleatum = assay: Antimicrobial activity against Fusobacterium nucleatum after 48 hrs by agar dilution method; type: functional; outline: as §1
Prevotella bivia [34] = assay: Antimicrobial activity against Prevotella bivia assessed as percent resistant isolates after 48 hrs by agar dilution method; type: functional; outline: as §3
Phocaeicola vulgatus [35] = assay: Antimicrobial activity against Bacteroides vulgatus after 48 hrs by agar dilution method; type: functional; outline: as §2
Hoylesella oralis [36] = assay: Antimicrobial activity against Prevotella oralis assessed as percent resistant isolates after 48 hrs by agar dilution method; type: functional; outline: as §3
[37] = tested on: Porphyromonas asaccharolytica; assay: Antimicrobial activity against Porphyromonas asaccharolytica after 48 hrs by agar dilution method; type: functional; outline: as §1
Schaalia meyeri [38] = assay: Antimicrobial activity against Actinomyces meyeri assessed as percent susceptible isolates after 48 hrs by agar dilution method; type: functional
Eubacterium sp. [39] = assay: Antimicrobial activity against Eubacterium sp. assessed as percent susceptible isolates after 48 hrs by agar dilution method; type: functional; outline: as §1
Finegoldia magna [40] = assay: Antimicrobial activity against Finegoldia magna after 48 hrs by agar dilution method; type: functional; outline: as §1

C[C@@H](O)[C@H]1C(=O)N2C(C(=O)O)=C(SCCNC=N)C[C@H]12 [IMIPENEM ANHYDROUS]
Activity (Phocaeicola vulgatus [1]): 95% | Activity (Bacteroides caccae [2]): 95% | MIC50 (Prevotella buccae [3]): 0.06 µg/mL (≈ 0.2 µM) | MIC90 (Prevotella buccae [3]): 0.5 µg/mL (≈ 1.67 µM) | MIC50 (Clostridium perfringens): 0.125 µg/mL (≈ 0.418 µM) | MIC90 (Clostridium perfringens): 0.125 µg/mL (≈ 0.418 µM) | MIC50 (Anaerococcus prevotii): 0.06 µg/mL (≈ 0.2 µM) | MIC90 (Anaerococcus prevotii): 0.25 µg/mL (≈ 0.835 µM) | MIC50 (Bifidobacterium sp. [4]): 0.06 µg/mL (≈ 0.2 µM) | MIC90 (Bifidobacterium sp. [4]): 0.5 µg/mL (≈ 1.67 µM) | Activity (Bacteroides fragilis): 98% | Activity [5]: 4% | Activity (Eggerthella lenta [6]): 0% | Activity (Finegoldia magna [7]): 0% | Activity (Schaalia odontolytica [8]): 100% | Activity (Eggerthella lenta [9]): 100% | Activity (Bifidobacterium sp. [10]): 0% | MIC50 (Bacteroides ovatus [11]): 0.5 µg/mL (≈ 1.67 µM) | MIC90 (Bacteroides ovatus [11]): 4 µg/mL (≈ 13.4 µM) | MIC (Prevotella intermedia [12]): 0.02 µg/mL (≈ 0.0668 µM) | MIC50 (Prevotella intermedia [12]): 0.03 µg/mL (≈ 0.1 µM) | MIC90 (Prevotella intermedia [12]): 0.06 µg/mL (≈ 0.2 µM) | MIC50 (Parvimonas micra): 0.125 µg/mL (≈ 0.418 µM) | MIC90 (Parvimonas micra): 2 µg/mL (≈ 6.68 µM) | Activity (Schaalia odontolytica [13]): 0% | MIC50 (Prevotella bivia [14]): 0.06 µg/mL (≈ 0.2 µM) | MIC90 (Prevotella bivia [14]): 0.5 µg/mL (≈ 1.67 µM) | MIC50 [15]: 0.125 µg/mL (≈ 0.418 µM) | MIC90 [15]: 2 µg/mL (≈ 6.68 µM) | MIC50 (Clostridioides difficile [16]): 4 µg/mL (≈ 13.4 µM) | MIC90 (Clostridioides difficile [16]): 8 µg/mL (≈ 26.7 µM) | MIC50 [17]: 0.06 µg/mL (≈ 0.2 µM) | MIC90 [17]: 0.5 µg/mL (≈ 1.67 µM) | Activity [18]: 95% | Activity (Prevotella buccae [19]): 0% | Activity [20]: 95% | Activity (Bifidobacterium sp. [21]): 100% | MIC50 [22]: 0.5 µg/mL (≈ 1.67 µM) | MIC90 [22]: 4 µg/mL (≈ 13.4 µM) | Activity (Schaalia meyeri [23]): 0% | Activity (Hoylesella oralis [24]): 100% | Activity (Finegoldia magna [25]): 100% | MIC (Fusobacterium necrogenes): 0.02 µg/mL (≈ 0.0668 µM) | Activity (Prevotella buccae [26]): 100% | Activity (Prevotella intermedia [27]): 0% | Activity (Bacteroides ovatus [28]): 4% | Activity (Bacteroides caccae [29]): 4% | Activity (Actinomyces israelii): 0% | Activity [30]: 100% | Activity (Clostridioides difficile [31]): 58% | Activity [32]: 100% | Activity (Eubacterium sp. [33]): 0% | MIC50 (Actinomyces naeslundii): 0.06 µg/mL (≈ 0.2 µM) | MIC90 (Actinomyces naeslundii): 0.5 µg/mL (≈ 1.67 µM) | MIC (Fusobacterium nucleatum): 0.02 µg/mL (≈ 0.0668 µM) | Activity (Prevotella bivia [34]): 0% | MIC50 (Phocaeicola vulgatus [35]): 0.5 µg/mL (≈ 1.67 µM) | MIC90 (Phocaeicola vulgatus [35]): 4 µg/mL (≈ 13.4 µM) | Activity (Hoylesella oralis [36]): 0% | MIC [37]: 0.02 µg/mL (≈ 0.0668 µM) | Activity (Schaalia meyeri [38]): 100% | Activity (Eubacterium sp. [39]): 100% | MIC50 (Finegoldia magna [40]): 0.06 µg/mL (≈ 0.2 µM) | MIC90 (Finegoldia magna [40]): 0.125 µg/mL (≈ 0.418 µM)

Reference: ChEMBL document CHEMBL1671716, “Antimicrobial susceptibility patterns for recent clinical isolates of anaerobic bacteria in South Korea” (2010)
